In article PMC3217170 (Biochimica et biophysica acta, 2011):

Columns and labels:
[1] = tested on: PKCθ (pT538) in pancreatic acini; test: PKCθ T538 phosphorylation in rat pancreatic acini; format: cell-based; conditions: for stimulation of PKCθ phosphorylation (pT538), secretagogues: isolated rat pancreatic acini, 5 minutes, Western blot; for stimulation of PKCθ phosphorylation (pT538), secretagogues / tmax of pT538 PKCθ phosphorylation / pT538 PKCθ phosphorylation, maximum at about 1 min / pT538 PKCθ phosphorylation at 30 min: 5 independent experiments; for tmax of pT538 PKCθ phosphorylation / pT538 PKCθ phosphorylation, maximum at about 1 min / pT538 PKCθ phosphorylation at 30 min: time course
[2] = tested on: pancreatic acini (amylase secretion); test: Amylase release from pancreatic acini; format: cell-based, rat; conditions: 15 minutes, basal 1.7±0.2, mean±S.E., 6 experiments
How it was run: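 Rat pancreatic acini from collagenase digestion; 2 h preincubation ± 20 μM PKCθ pseudosubstrate in HEPES-buffered (pH 7.45) standard incubation solution, then 15 min with secretagogue. Medium amylase measured with Phadebas reagent and expressed as % of total cellular amylase released during incubation. Means±S.E.; paired Student's t-test.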

[3] = tested on: PKCδ; conditions: ref [60]; cited from earlier work
[4] = tested on: CCKA receptor; test: CCKA receptor mediation of PKCθ T538 phosphorylation in pancreatic acini; format: cell-based, rat
[5] = tested on: PKCθ; test: PKCθ translocation to membranes; format: cell-based, rat; conditions: p<0.05, mean±S.E., 5 independent experiments
How it was run: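 Acini stimulated with CCK for 1 min or TPA for 5 min, then homogenized in Tris pH 7.5 buffer with EGTA/EDTA, vanadate, PMSF and protease inhibitors. The cleared supernatant was spun at 60,000×g for 30 min at 4 °C. The membrane pellet was washed, solubilized in Triton/deoxycholate buffer, sonicated and spun at 10,000×g. Western blot used anti-PKCθ; calpain and E-cadherin served as fraction markers. Results given as % control; 5 experiments.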

[6] = tested on: pT538 PKCθ; test: PKCθ immunofluorescence-cytochemistry; format: cell-based, rat; conditions: TPA 1 μM or CCK 10 nM, 10 minutes; 4 independent experiments
How it was run: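 Acini left untreated or given TPA 1 μM or CCK 10 nM for 10 min, then washed, fixed, permeabilized and cytocentrifuged onto poly-L-lysine slides. Labelled overnight at 4 °C with rabbit anti-pT538 PKCθ and mouse anti-E-cadherin (1:500), detected with Alexa 488/555 secondaries, nuclei stained with DAPI. Isotype-matched primary as negative control; 4 experiments.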

[7] = tested on: PKCθ / Akt; test: Co-IP association of PKCθ with Akt; format: cell-based, rat; conditions: CCK 10 nM or TPA 1 μM, 2.5 min, 3 independent experiments
[8] = tested on: PKCθ / RafA; test: Co-IP association of PKCθ with RafA; format: cell-based, rat; conditions: 2.5 min, 3 independent experiments; for association of PKCθ with RafA: CCK 10 nM or TPA 1 μM
[9] = tested on: PKCθ / RafC; test: Co-IP association of PKCθ with RafC; format: cell-based, rat; conditions: 2.5 min, 3 independent experiments; for association of PKCθ with RafC: CCK 10 nM or TPA 1 μM
[10] = tested on: PKCθ / Lyn; test: Co-IP association of PKCθ with Lyn; format: cell-based, rat; conditions: 2.5 min, 3 independent experiments; for association of PKCθ with Lyn: CCK 10 nM or TPA 1 μM
[11] = tested on: PKCθ / MALT-1; test: Co-IP association of PKCθ with MALT-1; format: cell-based, rat; conditions: CCK 10 nM or TPA 1 μM, data not shown
[12] = tested on: PKCθ / 14-3-3γ; test: Co-IP association of PKCθ with 14-3-3γ; format: cell-based, rat; conditions: CCK 10 nM or TPA 1 μM, data not shown
[13] = tested on: PKCθ / Cbl; test: Co-IP association of PKCθ with Cbl; format: cell-based, rat; conditions: CCK 10 nM or TPA 1 μM, data not shown
[14] = tested on: PKCθ / p85 PI3K; test: Co-IP association of PKCθ with p85 PI3K; format: cell-based, rat
How it was run: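 Rat acini stimulated with CCK 10 nM or TPA 1 μM, then lysed in CelLytic buffer with vanadate, PMSF and protease inhibitors. Lysate (750 μg/ml) incubated overnight at 4 °C with 4 μg antibody and protein G-agarose. Immunoprecipitates washed with PBS, then analysed by SDS-PAGE and Western blotting.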

[15] = tested on: PKCθ / RafB; test: Co-IP association of PKCθ with RafB; format: cell-based, rat
How it was run: (§1)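 Rat pancreatic acini are dispersed by collagenase and preincubated 2 hrs at 37 °C in HEPES (pH 7.45) incubation solution, then left unstimulated or given CCK (10 nM) or TPA (1 μM). Cells are lysed in CelLytic buffer with vanadate, PMSF and protease inhibitors. Lysate (750 μg/ml) is immunoprecipitated overnight at 4 °C with 4 μg anti-PKCθ plus protein G-agarose, PBS-washed, then analysed by SDS-PAGE/Western blot; ≥3 experiments.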

[16] = tested on: PKCθ / tubulin; test: Co-IP association of PKCθ with tubulin; format: cell-based, rat
How it was run: as §1

[17] = tested on: PKD (pS744/748); test: PKD phosphorylation stimulated by CCK or TPA; format: cell-based, rat; conditions: no inhibitor, p<0.05
How it was run: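 Collagenase-dispersed rat acini preincubated 3 h ± 20 μM PKCθ pseudosubstrate, then CCK (10 nM, 2.5 min) or TPA (1 μM, 5 min), and lysed. Equal protein Western-blotted for pY311 PKCδ, pS744/748 PKD, pS338 RafC or pY416 Src, with total PKCθ and α/β tubulin as loading controls. Bands quantified by densitometry in the linear range. ≥3 experiments; mean±SEM; paired t-test.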

[18] = tested on: PKCmu (PKD1); conditions: pancreatic acinar cells; no reference printed at this sentence; cited from earlier work
[19] = tested on: PYK2/CAKβ; conditions: pancreatic acinar cells; ref [17]; cited from earlier work
[20] = tested on: Lyn; conditions: pancreatic acinar cells; ref [64]; cited from earlier work
[21] = tested on: PKCδ; conditions: pancreatic acinar cells, cited from earlier work
[22] = tested on: CrKII; conditions: pancreatic acinar cells; ref [66]; cited from earlier work
[23] = tested on: PI-3 kinase; conditions: pancreatic acinar cells; ref [67]; cited from earlier work
[24] = tested on: phospholipase D; conditions: pancreatic acinar cells; ref [67]; cited from earlier work
[25] = tested on: PKCθ (T538); conditions: ref [61]; cited from earlier work
[26] = tested on: PKCθ; conditions: ref [62]; cited from earlier work
[27] = tested on: CCKB receptors; test: CCKB receptor mediation of PKCθ T538 phosphorylation in pancreatic acini; format: cell-based, rat; conditions: 1 min, isolated acini, Western blot
[28] = tested on: PKCθ; conditions: ref [56]; cited from earlier work

Molecule: vasoactive intestinal peptide [VIP]
- stimulation of PKCθ phosphorylation (pT538), secretagogues [1]: Neither
- Amylase secretion (% total), −PKCθ inhibitor ([2]; VIP 10 nM): 3.4±0.6 % total
- PKCδ activation in cortical astrocytes [3]: activates PKCδ

Molecule: O=C(O)Cn1c(C(=O)Nc2nc(-c3ccccc3Cl)cs2)cc2ccccc21 [SR27897, 1-[[2-(4-(2-chlorophenyl)-thiazol-2-yl)aminocarbonyl]indolyl]acetic acid]
- inhibition of CCK-stimulated PKCθ phosphorylation, CCKA receptor antagonists ([4]; preincubated 5 min, then CCK 10 nM for 1 min): completely inhibited

Molecule: COOH-terminal octapeptide of cholecystokinin [CCK]
- maximal stimulation of T538 phosphorylation of PKCθ ([1]; 10 nM, 1 minute, 4–5 independent experiments, mean±S.E.): 239±25 % of control
- concentration of maximal effect, T538 PKCθ phosphorylation ([1]; dose-response, 1 minute): 10 nM
- stimulation of PKCθ phosphorylation (pT538), secretagogues [1]: stimulated a significant increase
- lowest concentration with detectable T538 PKCθ phosphorylation ([1]; pancreatic acinar cells): 0.1 nM
- EC50 ([1]; read-out: half-maximal effect (EC50), T538 PKCθ phosphorylation, dose-response, 1 minute, 4–5 independent experiments, GraphPad 5.0): 0.174 ± 0.008 nM
- tmax of pT538 PKCθ phosphorylation [1]: 0.78±0.08 min
- pT538 PKCθ phosphorylation, maximum at about 1 min ([1]; mean±S.E.): 197±19 % of control
- pT538 PKCθ phosphorylation at 30 min ([1]; mean±S.E.): 145±11 % of control
- CCK stimulation of PKCθ activation mediated by the high affinity state CCKA receptor ([4]; from CCK-JMV versus CCK maximal effect): 30%
- membrane associated PKCθ ([5]; CCK, 1 min incubation): 216±34 % of control
- phosphoT538 PKCθ in the membrane (immunofluorescence) [6]: increased in the membrane
- association of PKCθ with Akt [7]: increase in the association
- association of PKCθ with RafA [8]: increase in the association
- direct association of PKCθ with RafA at low CCK concentration or with CCK-JMV ([8]; CCK 0.1–1–10 nM or CCK-JMV): observed also at low CCK concentration
- association of PKCθ with RafC [9]: increase in the association
- direct association of PKCθ with RafC at low CCK concentration or with CCK-JMV ([9]; CCK 0.1–1–10 nM or CCK-JMV): observed also at low CCK concentration
- association of PKCθ with Lyn [10]: increase in the association
- direct association of PKCθ with Lyn at low CCK concentration or with CCK-JMV ([10]; CCK 0.1–1–10 nM or CCK-JMV): observed also at low CCK concentration
- association of PKCθ with MALT-1 [11]: but not with MALT-1, Bcl-10, 14-3-3γ or Cbl
- association of PKCθ with 14-3-3γ [12]: but not with MALT-1, Bcl-10, 14-3-3γ or Cbl
- association of PKCθ with Cbl [13]: but not with MALT-1, Bcl-10, 14-3-3γ or Cbl
- association of PKCθ with p85 PI3K [14]: but not an association with p85 PI3K
- association of PKCθ with RafB [15]: but not an association with p85 PI3K, PKD1, RafB
- association of PKCθ with tubulin [16]: but not an association with p85 PI3K, PKD1, RafB, Bcl-10, Cbl, MALT-1, tubulin
- phosphorylation of PKD stimulated by CCK ([17]; CCK 10 nM, 2.5 min): 19.4±3.69 folds over control
- Amylase secretion (% total), −PKCθ inhibitor ([2]; CCK 0.03 nM): 5.1±0.8 % total
- Amylase secretion (% total), −PKCθ inhibitor ([2]; CCK 0.1 nM): 7.1±0.6 % total
- Amylase secretion (% total), −PKCθ inhibitor ([2]; CCK 100 nM): 4.5±0.4 % total
- CCK concentration for maximal PKCmu (PKD1) activation [18]: 10 nM
- share of maximal PYK2/CAKβ activation due to high affinity CCKA receptor state [19]: 20%
- share of Lyn activation due to high affinity CCKA receptor state [20]: 60%
- CCK concentration required to fully activate PKCδ ([21]; no reference printed at this sentence): 100 nM
- CCKA receptor state mediating PKCδ activation ([21]; ref [14]): mediated only through activation of the low affinity CCKA receptor state
- CCKA receptor state mediating CrKII phosphorylation [22]: mediated only through activation of the low affinity CCKA receptor state
- CCKA receptor state mediating PI-3 kinase activation [23]: mediated entirely by the activation of the high affinity receptor state
- CCKA receptor state mediating phospholipase D activation [24]: mediated entirely by the activation of the high affinity receptor state

Molecule: EGF: Epidermal growth factor
- T538 PKCθ phosphorylation in A431 cells [25]: increases T538 PKCθ phosphorylation

Molecule: IGF: insulin-like growth factor 1
- PKCθ catalytic activity in rhabdomyosarcoma cell line [26]: increases PKCθ catalytic activity

Molecule: gastrin
- pT538 PKCθ phosphorylation by gastrin [27]: did not produce any increase

Molecule: bombesin
- stimulation of PKCθ phosphorylation (pT538), secretagogues [1]: stimulated a significant increase

Molecule: insulin: known pancreatic growth factor
- PKCθ activation in myocytes [28]: able to increase PKCθ activation

Molecule: CCCCCCCCCCCCCC(=O)O[C@@H]1[C@@H](C)[C@@]2(O)[C@@H](C=C(CO)C[C@]3(O)C(=O)C(C)=C[C@@H]23)[C@H]2C(C)(C)[C@]12OC(C)=O [TPA, 12-O-tetradecanoylphobol-13-acetate]
- tmax of pT538 PKCθ phosphorylation [1]: 1.60±0.06 min
- pT538 PKCθ phosphorylation, maximum at about 1 min ([1]; mean±S.E.): 188±13 % of control
- pT538 PKCθ phosphorylation at 30 min ([1]; mean±S.E.): 171±23 % of control
- membrane associated PKCθ ([5]; TPA, 5 min incubation): 189±59 % of control
- phosphoT538 PKCθ in the membrane (immunofluorescence) [6]: increased in the membrane in both cases (Panel B and C, Fig. 6, respectively), with the increase caused by TPA more prominent
- association of PKCθ with Akt [7]: increase in the association
- association of PKCθ with RafA [8]: increase in the association
- association of PKCθ with RafC [9]: increase in the association
- association of PKCθ with Lyn [10]: increase in the association
- association of PKCθ with MALT-1 [11]: but not with MALT-1, Bcl-10, 14-3-3γ or Cbl
- association of PKCθ with 14-3-3γ [12]: but not with MALT-1, Bcl-10, 14-3-3γ or Cbl
- association of PKCθ with Cbl [13]: but not with MALT-1, Bcl-10, 14-3-3γ or Cbl
- association of PKCθ with p85 PI3K [14]: but not an association with p85 PI3K
- association of PKCθ with RafB [15]: but not an association with p85 PI3K, PKD1, RafB
- association of PKCθ with tubulin [16]: but not an association with p85 PI3K, PKD1, RafB, Bcl-10, Cbl, MALT-1, tubulin
- phosphorylation of PKD stimulated by TPA ([17]; TPA 1 μM, 5 min): 19.1±3.0 folds over control

Molecule: C[N+](C)(C)CCOC(N)=O [carbachol]
- stimulation of PKCθ phosphorylation (pT538), secretagogues [1]: stimulated a significant increase
- Amylase secretion (% total), −PKCθ inhibitor ([2]; Carbachol 1 μM): 6.8±0.7 % total
- Amylase secretion (% total), −PKCθ inhibitor ([2]; Carbachol 1 mM): 6.2±0.7 % total

Molecule: secretin: gastrointestinal hormone that causes an increase in the cAMP
- stimulation of PKCθ phosphorylation (pT538), secretagogues [1]: Neither
